What was measured:
[1] = target: T1, C-X-C chemokine receptor type 3 (Homo sapiens, UniProt P49682); experiment: Displacement of [125I]-1P10 from human CXCR3 expressed in PBMC after 2 hrs in RPMI buffer by scintillation counting
T1 sequence (P49682 whole entry): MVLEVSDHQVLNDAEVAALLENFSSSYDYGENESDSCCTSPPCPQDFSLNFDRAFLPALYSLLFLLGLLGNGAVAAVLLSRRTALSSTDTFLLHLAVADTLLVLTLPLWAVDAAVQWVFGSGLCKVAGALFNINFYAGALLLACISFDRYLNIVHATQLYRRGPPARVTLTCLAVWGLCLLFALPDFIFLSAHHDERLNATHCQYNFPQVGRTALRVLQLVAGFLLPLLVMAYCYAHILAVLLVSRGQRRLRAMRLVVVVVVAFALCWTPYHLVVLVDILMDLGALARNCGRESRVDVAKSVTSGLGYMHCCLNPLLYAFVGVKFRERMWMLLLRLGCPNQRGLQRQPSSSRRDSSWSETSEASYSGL

[2] = target: T2, C-X-C chemokine receptor type 3 (Rattus norvegicus, UniProt Q9JII9); experiment: Displacement of [125I]-IP10 from rat CXCR3 expressed in human PBMC after 2 hrs in RPMI buffer by scintillation counting
T2 sequence (Q9JII9 whole entry): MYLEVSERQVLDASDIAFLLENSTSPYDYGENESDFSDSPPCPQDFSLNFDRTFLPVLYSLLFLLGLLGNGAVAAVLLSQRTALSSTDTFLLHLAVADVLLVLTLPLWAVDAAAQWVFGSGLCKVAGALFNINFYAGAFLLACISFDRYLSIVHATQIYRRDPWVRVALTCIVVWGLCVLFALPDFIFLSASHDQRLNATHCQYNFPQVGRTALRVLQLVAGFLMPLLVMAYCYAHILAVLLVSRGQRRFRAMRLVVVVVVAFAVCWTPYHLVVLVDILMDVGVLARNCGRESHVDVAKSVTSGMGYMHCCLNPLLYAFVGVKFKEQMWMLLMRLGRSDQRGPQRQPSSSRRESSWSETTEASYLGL
How it was run: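 PBMC bearing CXCR3 were co-incubated with antagonist and recombinant human [125I]-IP10 for 2 h at room temperature in RPMI-1640 (no phenol red) with 0.5% BSA. Cells were harvested onto filter plates and bound radioactivity was counted by scintillation. IC50 values are means of three experiments.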

[3] = Mean residence time in cynomolgus monkey at 1 mg/kg, iv; format: ADME, organism-based, Macaca fascicularis; set-up: dose 1 mg/kg, route intravenous; conditions: in vivo
[4] = Oral bioavailability in cynomolgus monkey at 5 mg/kg; format: ADME, organism-based, Macaca fascicularis; conditions: in vivo
Cytochrome P450 1A2 = target: T3, Cytochrome P450 1A2 (Homo sapiens, UniProt P05177); experiment: Inhibition of CYP1A2; format: ADME
T3 sequence (P05177 whole entry): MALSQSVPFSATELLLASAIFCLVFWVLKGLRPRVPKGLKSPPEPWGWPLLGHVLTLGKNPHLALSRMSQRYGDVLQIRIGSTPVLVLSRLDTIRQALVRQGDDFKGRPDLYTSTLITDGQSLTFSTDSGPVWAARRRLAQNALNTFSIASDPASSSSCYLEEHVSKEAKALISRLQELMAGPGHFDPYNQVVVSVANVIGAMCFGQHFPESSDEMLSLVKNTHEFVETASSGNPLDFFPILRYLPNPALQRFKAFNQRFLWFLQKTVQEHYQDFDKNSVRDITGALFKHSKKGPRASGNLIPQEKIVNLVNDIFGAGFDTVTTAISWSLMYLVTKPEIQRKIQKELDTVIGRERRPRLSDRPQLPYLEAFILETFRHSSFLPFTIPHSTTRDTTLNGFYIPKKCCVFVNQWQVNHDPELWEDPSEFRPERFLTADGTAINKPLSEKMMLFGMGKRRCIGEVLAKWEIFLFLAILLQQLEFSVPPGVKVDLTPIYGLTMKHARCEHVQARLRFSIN

## CCS(=O)(=O)CCN(C(=O)Cc1ccc(F)c(C(F)(F)F)c1)[C@H](C)c1nc2ncccc2c(=O)n1-c1ccc(OCC(F)(F)F)cc1
[1]
  IC50: 1 nM
[2]
  IC50: 4 nM
[3]
  MRT: 1.6 h
[4]
  bioavailability: 14%
Cytochrome P450 1A2
  Activity: Active
